Data as given in ChEMBL document CHEMBL1150815, “Blepharocalyxins C--E, three new dimeric diarylheptanoids, and related compounds from the seeds of Alpinia blepharocalyx” (2001).

Legend:
[1] = Antiproliferative activity against mouse Colon 26-L5 cells by MTT assay; assay type: functional; conditions: read-out: ED50 (the source's name)
Summary of the method: (§1)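 Cells grown in medium with 10% fetal calf serum, 0.1% sodium bicarbonate and 2 mM glutamine. Viability with and without agents measured by MTT assay. 5-Fluorouracil served as positive control. Activity expressed as ED50 in µM.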

HT-1080 = assay: Antiproliferative activity against human HT1080 cells by MTT assay; assay type: functional; conditions: read-out: ED50 (the source's name); summary of the method: as §1

Row | SMILES | EC50 [1] [µM] | EC50 (HT-1080) [µM]
1 | Oc1ccc(CC[C@H]2CC=C[C@@H](c3ccc(O)cc3)O2)cc1 | > 100 | 79.4
2 | Oc1ccc(CC[C@H]2CC=C[C@H](c3ccc(O)cc3)O2)cc1 | 71.2 | 45.3
3 | Oc1ccc(CC[C@H]2C[C@H](O)[C@H](O)[C@@H](c3ccc(O)cc3)O2)cc1 | 44.2 | > 100
4 | Oc1ccc(CC[C@H]2CC(O)C(O)[C@@H](c3ccc(O)cc3)O2)cc1 (mixture of isomers) | 49.4 | 83.7
5 | Oc1ccc(/C=C/[C@H](C[C@@H](O)CCc2ccc(O)cc2)[C@@H]2[C@@H](c3ccc(O)cc3)O[C@@H](CCc3ccc(O)cc3)C[C@@H]2O)cc1 [BLEPHAROCALYXIN C] | 29.6 | 54.3
6 | Oc1ccc(/C=C/[C@@H]2C[C@H](CCc3ccc(O)cc3)O[C@@H]3C[C@H](CCc4ccc(O)cc4)O[C@H](c4ccc(O)cc4)[C@@H]23)cc1 [BLEPHAROCALYXIN D] | 3.61 | 25.7
7 | COc1cc(O)c([C@@H]2C[C@H](CCc3ccc(O)cc3)O[C@H](c3ccc(O)cc3)[C@H]2[C@H](/C=C/C[C@@H](O)CCc2ccc(O)cc2)c2ccc(O)cc2)c(O)c1C(=O)/C=C/c1ccc(O)cc1 [BLEPHAROCALYXIN E] | 32.2 | 9.02
8 | O=c1[nH]cc(F)c(=O)[nH]1 [FLUOROURACIL] | 0.53 | 8
